The source of these data is ChEMBL document CHEMBL6153131, “Rational Design and Optimization of a Potent IDO1 Proteolysis Targeting Chimera (PROTAC)” (J Med Chem, 2025).

SMILES strings stand for the structures. Calls of active or inactive are those of the source. The calls are words filed in the database; no cut-off is given here.

In assay [1] the target is T1, Protein cereblon/Indoleamine 2,3-dioxygenase 1 (Homo sapiens, UniProt P14902+Q96SW2). Nature of the assay: PROTAC activity at CRBN/IDO1 in human U87 cells assessed as induction of IDO1 degradation at 100 nM at 1 uM pretreated with IFN-gamma for 24 hrs followed by compound addition and measured after 24 hrs in presence of pomalidomide by Western blotting analysis. The assay is classed as cell-based.
Target sequence in this assay (P14902 whole entry, looked up): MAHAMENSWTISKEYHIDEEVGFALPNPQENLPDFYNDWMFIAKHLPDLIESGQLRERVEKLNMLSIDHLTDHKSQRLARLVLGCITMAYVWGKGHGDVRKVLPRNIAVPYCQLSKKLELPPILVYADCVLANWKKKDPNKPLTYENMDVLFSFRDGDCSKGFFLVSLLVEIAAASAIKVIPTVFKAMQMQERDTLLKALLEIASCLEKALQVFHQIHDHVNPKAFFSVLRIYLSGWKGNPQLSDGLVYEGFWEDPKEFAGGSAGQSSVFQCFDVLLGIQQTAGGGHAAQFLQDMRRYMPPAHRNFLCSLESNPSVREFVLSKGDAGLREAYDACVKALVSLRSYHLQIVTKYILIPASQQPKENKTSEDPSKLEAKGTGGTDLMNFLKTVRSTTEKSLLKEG
Target sequence in this assay (Q96SW2 whole entry, looked up): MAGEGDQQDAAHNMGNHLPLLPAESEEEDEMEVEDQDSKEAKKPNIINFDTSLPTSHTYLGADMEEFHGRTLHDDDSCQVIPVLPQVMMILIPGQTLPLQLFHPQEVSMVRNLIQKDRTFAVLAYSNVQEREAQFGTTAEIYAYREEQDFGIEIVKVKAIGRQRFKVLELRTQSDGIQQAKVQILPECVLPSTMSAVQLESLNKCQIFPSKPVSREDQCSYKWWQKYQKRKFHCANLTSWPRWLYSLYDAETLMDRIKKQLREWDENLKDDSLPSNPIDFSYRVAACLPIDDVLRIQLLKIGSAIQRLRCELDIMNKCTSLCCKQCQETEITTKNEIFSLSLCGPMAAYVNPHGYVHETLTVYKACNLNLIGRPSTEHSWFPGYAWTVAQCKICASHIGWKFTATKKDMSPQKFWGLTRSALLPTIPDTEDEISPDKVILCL

Assay [2] has as its target T1, Protein cereblon/Indoleamine 2,3-dioxygenase 1. Nature of the assay: Binding affinity to CRBN/6His-tagged recombinant IDO1 (unknown origin) assessed as ternary complex formation by measuring half life by Biolayer Interferometry assay. Type of assay: protein assay.
Target sequence in this assay (P14902 whole entry, looked up): as the sequence (P14902 whole entry, looked up) above
Target sequence in this assay (Q96SW2 whole entry, looked up): as the sequence (Q96SW2 whole entry, looked up) above
Assay [3] shares this target. Nature of the assay: PROTAC activity at CRBN/IDO1 in human GBM43 cell assessed as induction of IDO1 degradation at 0.01 uM pretreated with IFN-gamma for 24 hrs followed by compound addition and measured after 24 hrs by Western blotting analysis (reference value: 100%). The assay is classed as cell-based. Summed up: (§1)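 GBM43 patient-derived cells given an extended dose range of PROTAC for 24 h. Protein analysed by Western blot for IDO1, and IFNγ-induced IDO1 normalised to untreated samples. n = 3 independent experiments; data as mean ± SEM.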
Target sequence in this assay (P14902 whole entry, looked up): as the sequence (P14902 whole entry, looked up) above
Target sequence in this assay (Q96SW2 whole entry, looked up): as the sequence (Q96SW2 whole entry, looked up) above

The target is the same in assay [4]. As to the kind of experiment: PROTAC activity at CRBN/IDO1 in human U87 cells assessed as induction of IDO1 degradation by measuring remaining activity at 0.003 uM incubated for 24 hrs by Western blotting analysis (reference value: 100%). Type of assay: cell-based.
Target sequence in this assay (P14902 whole entry, looked up): as the sequence (P14902 whole entry, looked up) above
Target sequence in this assay (Q96SW2 whole entry, looked up): as the sequence (Q96SW2 whole entry, looked up) above
Assay [5] has the same target. As to the kind of experiment: PROTAC activity at CRBN/IDO1 in human U87 cells assessed as induction of IDO1 degradation at 100 nM pretreated with IFN-gamma for 24 hrs followed by compound addition and measured after 24 hrs in presence of NU223618 by Western blotting analysis. Type of assay: cell-based.
Target sequence in this assay (P14902 whole entry, looked up): as the sequence (P14902 whole entry, looked up) above
Target sequence in this assay (Q96SW2 whole entry, looked up): as the sequence (Q96SW2 whole entry, looked up) above
A further assay concerns SW1990. As to the kind of experiment: Inhibition of kynurenine production in human SW1990 cells pretreated with IFN-gamma for 24 hrs followed by compound addition and measured after 24 hrs by Ehrlich's reagent based analysis. As to conditions: dose 50-100 nM. The assay is classed as functional, cell-based.
The target of assay [6] is T1, Protein cereblon/Indoleamine 2,3-dioxygenase 1. As to the kind of experiment: PROTAC activity at CRBN/IDO1 in human U87 cells assessed as induction of IDO1 degradation by measuring remaining activity at 0.3 uM pretreated with IFN-gamma for 24 hrs followed by compound addition and measured after 24 hrs by Western blotting analysis (reference value: 100%). Type of assay: cell-based. Summed up: (§2)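 U87 cells given an extended dose range of PROTAC for 24 h, then Western blot for IDO1. IFNγ-induced IDO1 levels normalised to untreated samples. n = 3 independent experiments; mean ± SEM.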
Target sequence in this assay (P14902 whole entry, looked up): as the sequence (P14902 whole entry, looked up) above
Target sequence in this assay (Q96SW2 whole entry, looked up): as the sequence (Q96SW2 whole entry, looked up) above

Assay [7] shares this target. Nature of the assay: PROTAC activity at CRBN/IDO1 in human GBM43 cell assessed as induction of IDO1 degradation at 10 uM pretreated with IFN-gamma for 24 hrs followed by compound addition and measured after 24 hrs by Western blotting analysis (reference value: 100%). The assay is classed as cell-based. Summed up:
as §1

Assay [8] shares this target. Nature of the assay: PROTAC activity at CRBN/IDO1 in human U87 cells assessed as induction of IDO1 degradation at 100 nM at 1 uM pretreated with IFN-gamma for 24 hrs followed by compound addition and measured after 24 hrs in presence of MG132 by Western blotting analysis. The assay is classed as cell-based.
The target is the same in assay [9]. As to the kind of experiment: PROTAC activity at CRBN/N-terminal HiBiT-tagged IDO1 (unknown origin) transfected in human U87 cells assessed as induction of IDO1 degradation by measuring maximum efficacy pretreated with IFN-gamma for 24 hrs followed by compound addition and measured after 24 hrs by Nano-Glo HiBiT assay relative to control. The assay is classed as cell-based. The gist of the method:
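U87 cells carrying HiBiT knocked in by CRISPR/Cas9 at the IDO1 N-terminus, treated for 24 h. Degradation read as loss of luminescence. DC50 fitted from the lowest concentration up to maximal degradation, excluding hook-effect points; triplicate mean ± SD.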

Assay [10] shares this target. Nature of the assay: PROTAC activity at CRBN/IDO1 in human U87 cells assessed as induction of IDO1 degradation at 50 to 100 nM pretreated with IFN-gamma for 24 hrs followed by compound addition and measured upto 72 hrs by Western blotting analysis. The conditions noted are these: dose 50-100 nM. Type of assay: cell-based. The gist of the method:
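U87 cells under single continuous PROTAC treatment (50 and 100 nM), sampled at multiple time points up to 72 h. IDO1 assessed by Western blot.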

For assay [11] the target is unchanged. Nature of the assay: PROTAC activity at CRBN/IDO1 in human U87 cell assessed as induction of IDO1 degradation pretreated with IFN-gamma for 24 hrs followed by compound addition and measured after 24 hrs by Western blot analysis. Type of assay: cell-based. The gist of the method: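 IDO1 in U87 cells induced with 50 ng/mL human IFN-γ, then compound given across an extended dose range for 24 h. IDO1 and GAPDH read by Western blot; IDO1 levels normalized to untreated; DC50 from n = 3 independent experiments.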
Target sequence in this assay (P14902 whole entry): as the sequence (P14902 whole entry, looked up) above
Target sequence in this assay (Q96SW2 whole entry): as the sequence (Q96SW2 whole entry, looked up) above

The next assay deals with U-87MG ATCC. Nature of the assay: Inhibition of kynurenine production in human U87 cells […] and measured after 24 hrs by Ehrlich's reagent based analysis. The assay is classed as functional, cell-based. As to conditions: dose 0.001-10 µM. The gist of the method: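 U87 cells plated, then 24 h later given compound with 50 ng/mL IFN-γ for a total of 24 h. Supernatant kynurenine measured with Ehrlich's reagent; cells without IFN-γ as control; mean ± SEM, Tukey's test.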

The next assay deals with PC-3. Nature of the assay: Inhibition of kynurenine production in human PC-3 cells pretreated with IFN-gamma for 24 hrs followed by compound addition and measured after 24 hrs by Ehrlich's reagent based analysis. Type of assay: functional, cell-based. The conditions noted are these: dose 50-100 nM.
Assay [12] has as its target T1, Protein cereblon/Indoleamine 2,3-dioxygenase 1. As to the kind of experiment: PROTAC activity at CRBN/IDO1 in human U87 cells overexpressing GFP-fused IDO1 assessed as induction of IDO1 degradation pretreated with IFN-gamma for 24 hrs followed by compound addition and measured after 24 hrs by Western blotting analysis. The assay is classed as cell-based. The conditions noted are these: dose 50-100 nM. The gist of the method:
(§3)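 Cells had IDO1 induced with IFNγ, then were treated at the indicated concentrations for 24 h. Lines: PDX-6 and PDX-38 adult GBM PDX cells, U87 overexpressing GFP-fused IDO1, PC-3, KNS42, MDA-MB-231, SW-1990 and SKOV-3. Lysates probed for IDO1 and GAPDH by Western blot; representative of 3 separate replicates.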

Assay [13] has the same target. As to the kind of experiment: PROTAC activity at CRBN/IDO1 in human GBM43 cell assessed as induction of IDO1 degradation at 0.003 uM pretreated with IFN-gamma for 24 hrs followed by compound addition and measured after 24 hrs by Western blotting analysis (reference value: 100%). Type of assay: cell-based. The gist of the method: as §1
The target is the same in assay [14]. As to the kind of experiment: PROTAC activity at CRBN/IDO1 in human U87 cells assessed as induction of IDO1 degradation by measuring remaining activity at 0.01 uM pretreated with IFN-gamma for 24 hrs followed by compound addition and measured after 24 hrs by Western blotting analysis (reference value: 100%). The assay is classed as cell-based. Summed up: as §2

Assay [15] has the same target. As to the kind of experiment: PROTAC activity at CRBN/IDO1 in human PC-3 cells assessed as induction of IDO1 degradation pretreated with IFN-gamma for 24 hrs followed by compound addition and measured after 24 hrs by Western blotting analysis. Type of assay: cell-based. As to conditions: dose 50-100 nM. The gist of the method:
as §3

Another assay has as its system SK-OV-3. As to the kind of experiment: Inhibition of kynurenine production in human SK-OV-3 cells pretreated with IFN-gamma for 24 hrs followed by compound addition and measured after 24 hrs by Ehrlich's reagent based analysis. The assay is classed as functional, cell-based. The conditions noted are these: dose 50-100 nM.
Another assay concerns PDX-38. As to the kind of experiment: Inhibition of kynurenine production in human PDX-38 cells pretreated with IFN-gamma for 24 hrs followed by compound addition and measured after 24 hrs by Ehrlich's reagent based analysis. The assay is classed as functional, cell-based. As to conditions: dose 50-100 nM.
Another assay concerns Kelly. As to the kind of experiment: Downregulation of CDK8 protein level in human Kelly cells at 1 uM incubated for 24 hrs by proteomics analysis. The assay is classed as functional, cell-based.

Consider `C[C@@H](C(=O)Nc1cccc(OC2CCN(C(=O)CN3CCC(N4CCN(c5ccc6c(c5)C(=O)N(C5CCC(=O)NC5=O)C6=O)CC4)CC3)CC2)c1)[C@H]1CC[C@@H](c2ccnc3ccc(F)cc32)CC1` (stereo partly specified), for which the result in [1], in assay [5] and in [8] was inactive. Moreover, the T1/2 in assay [2] was determined as 17.3 min. Further, the Activity in assay [3] was 61%; in assay [4] it was 71%; in assay [6], 20%; in assay [7], 87%; in assay [12], “Dose-dependent-effect”; in assay [13] it was 75%. Besides, the Activity in assay [14] is 48%; in assay [15], “Dose-dependent-effect”. Besides, the inhibition result with SW1990, in the assay on U-87MG ATCC, in the assay with PC-3, with SK-OV-3 and in the assay with PDX-38 was “Dose-dependent-effect” each time. Besides, in assay [9], the Emax stood at 63%. Further, the outcome (in assay [10]; in the assay on Kelly) was Active. Besides, the DC50 in [11] came out at 7.1 nM.
